From PubChem BioAssay
Hits are enriched below; roughly 4.6% of the tested compounds scored in any of these assays.
GPR7 antagonist: GPR7 receptor antagonists, primary screen, cell-based, fluorescence, single concentration; GPR7-expressing cells, fluorescence antagonist assay; inhibition, % at 4.4 µM; hit rate 1.1% among 290,000; AID 1861, 2009; in the data active = inhibition above about 16%, passing the limit was not always enough;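 note: cells stimulated with the agonist NPW; 0% = agonist with vehicle and 100% = vehicle without agonist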
TAAR1 antag: human TAAR1 antagonists, primary screen, Fluo-8 calcium fluorescence, CHO RD-HGA16 cells | antagonist | inhibition, % at 3 µM | hit rate 1.5% among 360,000;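 active = inhibition above a per-plate cutoff, the mean inhibition of test compounds on that plate plus 3 SD, cut at about 49% in these data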;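 note: 0% = DMSO plus EC80 beta-PEA response and 100% = DMSO alone without agonist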
Target sequence (Q96RJ0 whole entry, looked up): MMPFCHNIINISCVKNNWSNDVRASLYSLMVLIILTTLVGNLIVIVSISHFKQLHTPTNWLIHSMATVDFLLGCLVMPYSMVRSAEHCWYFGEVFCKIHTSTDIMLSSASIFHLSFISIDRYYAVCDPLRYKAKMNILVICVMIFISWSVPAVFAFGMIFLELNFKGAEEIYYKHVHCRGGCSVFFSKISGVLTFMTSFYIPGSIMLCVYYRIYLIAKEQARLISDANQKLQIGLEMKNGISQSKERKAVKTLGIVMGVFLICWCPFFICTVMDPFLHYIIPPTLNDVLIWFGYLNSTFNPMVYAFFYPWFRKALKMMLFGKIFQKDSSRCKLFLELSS
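Assay system: RD-HGA16 CHO cells with stable hTAAR1 and Gα16 / Reagent: EC80 β-phenethylamine stimulus / Doses: 3 µM, single point / Timing: dye loading 75 min at 37 °C, then 30 min room temperature / Measured by: Fluo-8 intracellular calcium dye fluorescence, real-time kinetic reads / Controls: vehicle wells and EC80 agonist wells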
TAAR1 agonist: human TAAR1 agonists, primary screen, Fluo-8 calcium fluorescence, CHO RD-HGA16 cells; Trace amine-associated receptor 1 (Homo sapiens), Q96RJ0; vehicle wells 0%, saturating PEA agonist 100%; activation, % at 3 µM; hit rate 0.99% among 360,000; AID 624467, 2012;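 active = activation above the mean activation of all test compounds in the run plus 3 SD, cut at about 38% in these data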
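Assay system: CHO-derived RD-HGA16 cells with stable Gα16 and human TAAR1; timing: 17-24 h seeding, 75 min 37 °C dye, 30 min RT; read-out: % activation from peak over basal fluorescence ratio, DMSO-to-PEA scaled; measured by: kinetic Fluo-8 calcium fluorescence; benchmarks: low control DMSO, high control PEA (EC100); doses: 3 µM single concentration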
OX1R antag-1: OX1R (HCRTR1) antagonists, primary screen, fluorescence, CHO/OX1R cells, Fluo-8 calcium, orexin A | Fluo-8 calcium fluorescence | inhibition, % at 5 µM | hit rate 0.43% among 330,000 | AID 434989, 2010;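 active = inhibition above its plate's threshold, mean inhibition of all tested compounds on the plate plus 3 SD, cut at about 37% in these data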;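 note: 0% = orexin A challenge wells and 100% = SB-334867-A antagonist wells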
Target sequence (O43613 whole entry, looked up): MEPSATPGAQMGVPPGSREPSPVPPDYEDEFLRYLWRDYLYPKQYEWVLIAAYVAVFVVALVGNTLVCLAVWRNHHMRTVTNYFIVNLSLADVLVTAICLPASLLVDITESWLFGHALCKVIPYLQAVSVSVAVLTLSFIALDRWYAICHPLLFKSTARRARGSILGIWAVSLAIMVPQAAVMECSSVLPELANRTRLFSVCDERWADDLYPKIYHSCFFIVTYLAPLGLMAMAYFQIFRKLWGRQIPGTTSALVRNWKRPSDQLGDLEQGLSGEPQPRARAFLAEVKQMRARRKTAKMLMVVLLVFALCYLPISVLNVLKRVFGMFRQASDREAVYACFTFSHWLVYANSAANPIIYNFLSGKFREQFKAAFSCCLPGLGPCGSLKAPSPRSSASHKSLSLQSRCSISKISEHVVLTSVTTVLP
CHO parental Ca: ATP-evoked calcium signal inhibitors, parental CHO, primary screen, counter-screen for OX1R antagonist project, cell-based, fluorescence, Fluo-8 calcium dye; inhibition, % at 5.6 µM; parental CHO-K1, ATP-induced calcium, Fluo-8 fluorescence; hit rate 0.63% among 330,000; AID 463079, 2010;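 active = inhibition above that plate's mean sample inhibition plus 3 SD, cut at about 26% in these data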;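 note: 0% = ATP-challenged DMSO wells and 100% = DMSO wells without ATP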
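material = parental CHO cells | also added = ATP as calcium-mobilizing challenge | dosing = single point at 5.6 µM | detection = intracellular calcium via Fluo-8 no-wash fluorescent dye | read-out = % inhibition | benchmarks = low control ATP plus DMSO, high control DMSO only | repeats = one well per compound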
OX1R antag-2: antagonists of human orexin 1 receptor (OX1R); Orexin/Hypocretin receptor type 1 (Homo sapiens), O43613; OX1R-expressing cells, FRET antagonist read-out; inhibition, % at 6.6 µM; hit rate 1.8% among 330,000; AID 485270, 2010; in the data active = inhibition mostly above about 38%, no sharp cut-off; inactive = mostly below about 40%;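 note: 0% = agonist challenge alone and 100% = reference antagonist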
GPR7 antag cf: GPR7 receptor antagonists, confirmation, cell-based, fluorescence, single concentration; shares compounds with GPR7 antagonist; GPR7-expressing cells, calcium fluorescence antagonist mode; inhibition, % at 4.4 µM; hit rate 52% among 2,400; AID 1952, 2009; in the data active = inhibition above about 24%;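 note: stimulated with the GPR7 agonist NPW; 0% = agonist plus vehicle and 100% = vehicle alone without agonist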
MCHR1 antagonist: MCHR1 antagonists in cells, counter-screen for GPR7 antagonist project, cell-based, fluorescence, human | shares compounds with GPR7 antagonist | MCHR1-expressing cells, fluorescence antagonist assay | inhibition, % at 4.4 µM | hit rate 62% among 2,400;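 note: 0% = vehicle with agonist and 100% = vehicle without agonist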
OX1R Ca confirm: OX1R (HCRTR1) antagonists, confirmation, fluorescence, CHO/OX1R cells, Fluo-8 calcium, orexin A | shares compounds with OX1R antag-1 | inhibition, % at 5 µM | orexin A calcium Fluo-8 fluorescence | AID 492963, 2010 | hit rate 38% among 1,100; in the data active = inhibition above about 29%;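 note: 0% = agonist challenge alone and 100% = reference antagonist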
CHO Ca triplic: ATP-evoked calcium inhibition in parental CHO, counter-screen for OX1R antagonist project, cell-based, fluorescence, CHO-K1, triplicate | AID 492965, 2010 | ATP-induced calcium, Fluo-8 fluorescence | shares compounds with OX1R antag-1 | inhibition, % at 5.6 µM | hit rate 9.3% among 1,100;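 active = inhibition above a per-plate limit, the mean inhibition of that plate's test compounds plus 3 SD, cut at about 25% in these data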;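 note: 0% = ATP challenge with DMSO and 100% = DMSO without ATP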
OX1R HTRF confirm: OX1R (HCRTR1) antagonists, confirmation, cell-based, HTRF; shares compounds with OX1R antag-2; OX1R-expressing cells, HTRF antagonist assay; inhibition, % at 6.6 µM; hit rate 49% among 1,800; in the data active = inhibition above about 55%;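 note: CHO cells expressing OX1R stimulated with orexin A at about EC80; 0% = agonist challenge alone and 100% = reference antagonist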
CHO-K1 HTRF cnt: signal inhibition in parental CHO-K1 cells, counter-screen for OX1R antagonist project, cell-based, HTRF | hit rate 48% among 1,800 | HTRF counterscreen | shares compounds with OX1R antag-2 | AID 493232, 2011 | inhibition, % at 6.6 µM; in the data active = inhibition above about 17%;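 note: 0% = agonist challenge with vehicle and 100% = vehicle alone without agonist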
TAAR1 nonsel count: nonselective antagonists in TAAR1 counter-screen cells, counter-screen for hTAAR1 antagonist project, cell-based, fluorescence, calcium | inhibition, % at 3 µM | counterscreen cell line, antagonist mode | AID 651780, 2012 | shares compounds with TAAR1 antag | hit rate 77% among 2,400;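 note: CHO-Ga16 host cells stimulated with ATP at an EC80 level; 0% = agonist EC80 plus vehicle and 100% = vehicle without agonist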
TAAR1 antag conf: human TAAR1 antagonists, retest of hits, confirmation, cell-based, fluorescence; shares compounds with TAAR1 antag; TAAR1-expressing cells, fluorescence antagonist read-out; inhibition, % at 3 µM; hit rate 40% among 2,400; in the data active = inhibition above about 49%;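 note: CHO-Ga16 host cells challenged with agonist PEA near its EC80; 0% = agonist at EC80 plus vehicle and 100% = vehicle with no agonist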
Ga16 ag counter: calcium activation in Ga16-expressing cells, counter-screen for TAAR1 antagonist project, cell-based, fluorescence. hit rate 18% among 2,400. agonist counterscreen. activation, % at 3 µM. shares compounds with TAAR1 antag; in the data active = activation above about 12%;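 note: 0% = vehicle wells and 100% = saturating stimulus response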
TAAR1 ag counter: TAAR1 activation by candidate antagonists – cell-based, fluorescence, counter-screen for TAAR1 antagonist project | activation, % at 3 µM | hTAAR1 cell line, agonist mode | shares compounds with TAAR1 antag | hit rate 2% among 2,400; in the data active = activation above about 37%;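 note: CHO cells stably expressing TAAR1 with calcium dye readout; 0% = DMSO vehicle and 100% = full agonist response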
Active calls of the source: *; / = not tested or not shown; ! = not confirmed by another sample. Cut-off read from the data, not from the text of the source, unless noted: active = inhibition above about 22%; inactive = the rest.

SMILES	GPR7 antagonist	TAAR1 antag	TAAR1 agonist	OX1R antag-1	CHO parental Ca	OX1R antag-2	GPR7 antag cf	MCHR1 antagonist	TAAR1 nonsel count	TAAR1 antag conf	Ga16 ag counter	TAAR1 ag counter	others
O=c1cc(-c2ccsc2)oc2cc(-c3ccc4c(c3)OCO4)ccc12	/	14.6	0.0	-11.8	-16.5	13.3	/	/	/	/	/	/
Cc1ccc(C(=O)OCC(=O)Nc2c(C)n(C)n(-c3ccccc3)c2=O)cc1[N+](=O)[O-]	-4.3	-8.0	6.4	-15.7	-1.1	15.9	/	/	/	/	/	/
Cc1cc(NCc2ccccc2)nc(N2CCOCC2)n1	2.0	-0.5	10.8	-9.5	-5.0	15.1	/	/	/	/	/	/
CCOC(=O)c1ccc(NC(=O)c2cccc(S(=O)(=O)N3CCOCC3)c2)cc1	23.8*	62.2*	22.9	27.5	33.0*	45.9	21.3	74.8*	33.7*	47.9	13.8*	11.9
CSc1ccc(C(O)c2ncc(-c3ccccc3F)[nH]2)cc1 (centres undefined)	/	-12.8	4.0	/	/	/	/	/	/	/	/	/
COc1ccc(N(CC(O)CN2CCOCC2)S(=O)(=O)c2ccc(C)cc2)cc1 (centres undefined)	4.4	6.5	-1.7	-25.7	-14.9	15.3	/	/	/	/	/	/
O=C(O)CN(Cc1ccccc1)S(=O)(=O)c1ccc2c(c1)OCCO2	-4.8	0.1	1.7	39.0	-4.8	32.6	/	/	/	/	/	/	OX1R Ca confirm=3.2;CHO Ca triplic=5.2
COCCCNC(=O)/C=C1\Sc2ccccc2N(Cc2ccccc2F)C1=O	/	-7.2	2.0	3.7	-18.5	85.6*	/	12.3	/	/	/	/	OX1R HTRF confirm=76.6*;CHO-K1 HTRF cnt=3.4
Cc1ccc(CNC(=O)c2ccc(N3CCC4(CC3)CC(c3cccc(Br)c3)=NO4)c([N+](=O)[O-])c2)cc1	/	-4.6	23.2	-14.9	0.4	13.2	/	/	/	/	/	/
COc1cc(-c2noc(C)c2/C=C/c2cccc([N+](=O)[O-])c2)cc(OC)c1OC	35.4*	73.8*	10.6	0.5	-7.3	16.8	45.6*	65.5*	28.4*	42.4	2.0	0.0
COc1ccc(OC)c(NC(=O)c2cccc(N3C(=O)C4C5C=CC(C6CC56)C4C3=O)c2)c1 (centres undefined)	24.1*	75.0*	11.0	-31.0	-7.0	9.0	21.8	69.4*	46.2*	61.9*	13.2*	10.2
CC1(C)CC(C(CCN(Cc2ccccc2)C(=O)c2ccco2)c2ccc(F)cc2)CCO1 (centres undefined)	31.1*	73.0*	4.5	-2.9	-10.5	8.2	37.2*	60.5*	40.9*	54.2*	5.5	0.4
CC(C)(C)C(=O)Nc1ccc(Sc2ccc([N+](=O)[O-])cc2)cc1	24.7*	91.4*	5.7	24.3	10.2	25.7	23.1	69.5*	48.7*	60.4*	8.2	1.7
O=C(Nc1ccc2c(c1)CCCN2C(=O)c1cccs1)c1c(F)cccc1Cl	25.9*	59.3*	1.4	-17.8	-8.0	13.5	16.0	40.6*	22.0*	43.4	7.7	13.2
O=S(=O)(NC1CC1)c1ccc(S(=O)(=O)N2CCCc3ccccc32)cc1	22.0*	42.7	3.9	81.7*	0.8	37.4*	29.7*	28.5*	/	/	/	/	OX1R Ca confirm=60.5*;CHO Ca triplic=4.5;OX1R HTRF confirm=61.8*;CHO-K1 HTRF cnt=-1.2
NC(=O)CSc1nc2ccccc2c(=O)n1Cc1ccco1	-10.6	-4.1	2.4	-14.3	-11.1	20.9	/	/	/	/	/	/
CN1/C(=C\C(=O)COC(=O)Cn2nnc(-c3ccccc3)n2)C(C)(C)c2ccccc21	25.9*	51.6*	9.2	36.6	54.1*	31.2	17.8	38.2*	44.0*	39.4	7.0	-0.1
Cc1c(C(=O)N2CCN(c3ccc(F)cc3)CC2)sc2ncnc(N3CCN(c4ccccn4)CC3)c12	22.6*	70.0*	9.6	-8.2	-2.1	26.4	15.8	69.5*	29.3*	47.2	9.3	7.7
Cc1cc(C)cc(NS(=O)(=O)c2ccc3[nH]cc(C(=O)N4CCc5ccccc54)c(=O)c3c2)c1	9.8	12.1	-0.3	19.4	-6.3	63.9	/	/	/	/	/	/
COc1ccc(-n2c(=S)[nH]c3cc(C(=O)Nc4cc(C(N)=O)ccc4OC)ccc3c2=O)c(OC)c1	-10.6	3.0	12.1	0.2	-8.8	4.3	/	/	/	/	/	/
O=C(Nc1nc(-c2ccc(S(=O)(=O)N3CCOCC3)cc2)cs1)c1ccccc1	33.5*	59.5*!	13.2	-0.3	-2.6	15.8	61.0*	76.2*	28.1*	50.1*	10.7	6.5
NNC(=O)c1cc2c(N3CCC(Cc4ccccc4)CC3)ncnc2s1	-8.3	32.1	11.4	31.5	17.4	8.0	/	/	/	/	/	/	OX1R Ca confirm=13.8;CHO Ca triplic=10.5
